The values below come from publication PMC8320615 (Current Research in Toxicology, 2021).

Data set [1] is described as follows: MTT cytotoxicity on HepaRG cells in HK-2/HepaRG co-culture. It counts as cell-based. Conditions: human; for IC50 at 24 h / IC50 at 48 h: HepaRG cells in co-culture with HK-2 cells (IdMOC plates). Summed up: (§1)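 HK-2 (RPMI-1640) and HepaRG (William's E plus Tox supplement), passages 10–15, seeded together in IdMOC plates and allowed 4 h at 37 °C, 5% CO2. Test compound at several concentrations, DMSO ≤0.5% final, for 24 h and 48 h; MTT read-out. Triptolide positive control: 10 μmol/L for HK-2, 25 μmol/L for HepaRG. IC50 by nonlinear regression; mean ± SD. 48 h IC50 under 100 μM scored toxic.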

A further data set has as its system HepaRG cells. Described as above. It counts as cell-based. Particulars: co-culture; for effect on viability of HepaRG cells (in words): per Table 3; for IC50: MTT. The method, boiled down: as §1
The nature of data set [2]: MTT cytotoxicity on HK-2 cells in HK-2/HepaRG co-culture. The class given is cell-based. Particulars: human; for IC50 at 24 h / IC50 at 48 h: HK-2 cells in co-culture with HepaRG cells (IdMOC plates). Summed up:
as §1

For data set [3] the following is noted: reported in the literature ref Wang et al., 2009; cited from earlier work.
The test system of data set [4] is HK-2 cells. The experiment in a line: MTT cytotoxicity on HK-2 cells in HK-2/HepaRG co-culture. The class given is cell-based. Conditions: co-culture; for IC50: MTT. Summed up: as §1
The method of data set [5] in brief: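 Liver call by software prediction over five injury markers (AlkPhos, GGT, LDH, SGOT, SGPT), positive when three are positive. Kidney call by a self-built QSAR classifier (accuracy 76.7%) giving positive/negative. In vitro, 48 h MTT IC50 under 100 μM in HK-2/HepaRG co-culture counted as toxic. Compounds flagged when either approach was positive.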
The test system of data set [6] is HK-2 cells. The experiment in a line: MTT cytotoxicity on HK-2 cells in single culture. The class given is cell-based. Conditions: Homo sapiens, HK-2, 24 h, read-out: IC50 HK-2 Single culture. The method, boiled down:
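HK-2 cells (passages 10–15) in RPMI-1640 with 10% FBS at 37 °C, 5% CO2, cultured alone and exposed 24 h to a range of test compound concentrations, DMSO ≤0.5% final; vehicle control 0.5% DMSO. Viability by MTT; IC50 from nonlinear regression.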

Where [7] appears, read: read-out: Hepatic cytotoxicity IC50 HepaRG 24 h, 24 h.
Setting [8] is: read-out: Hepatic cytotoxicity IC50 HepaRG 48 h, 48 h.
[9] abbreviates: read-out: Renal cytotoxicity IC50 HK-2 24 h, 24 h.
Where [10] appears, read: read-out: Renal cytotoxicity IC50 HK-2 48 h, 48 h.

Usually IC50 stands for the concentration at which inhibition is half-maximal. As usually defined, the viability is the share of living cells, or the viability signal relative to a control.

Like-named read-outs stand apart in the source and are kept apart here. Where only a bound is given, the exact number is not on record here.

`O=C1c2cccc(O)c2C(=O)c2c(O)cc(CO)cc21` [No. 10, Aloe-emodin]: the IC50 at 24 h in data set [1] and in data set [2] was > 500 µM in each case. Also, the results for the IC50 at 48 h in data set [1] and in data set [2] were 96.2 µM and 134 µM, respectively. Besides, in the data set with HepaRG cells, the “effect on viability of HepaRG cells (in words)” value is on record as “decreased the viability of HepaRG cells”. The “nephrotoxicity in vivo (in words)” value in data set [3] is given as “nephrotoxic”.
For “2-O-β-D-Glucoside-9-dehydroxyeurotinone [No. 22]”, the IC50 in the data set with HepaRG cells (setting [7]), with HepaRG cells (setting [8]), in the data set with HK-2 cells [4] (setting [9]) and with HK-2 cells [4] (setting [10]) was > 500 µM each time.
In data set [1], `O=C(O)c1cc(O)c2c(c1)C(=O)c1cccc(O)c1C2=O` [No. 11, Rhein] gave an IC50 at 24 h of 307 µM and an IC50 at 48 h of 36.1 µM. In the data set on HepaRG cells, the “effect on viability of HepaRG cells (in words)” value was “decreased the viability of HepaRG cells”. In data set [2], this compound showed an IC50 at 24 h of 229 µM and an IC50 at 48 h of 44.1 µM. Also, the “effect on viability of HK-2 cells (in words)” value in the data set on HK-2 cells [4] (per Table 3) is on record as “reduced the viability of HK-2 cells”. Further, the “both hepatotoxicity and nephrotoxicity (in words)” value in data set [5] is “both hepatotoxicity and nephrotoxicity”.
As to `COc1c(O)c(C)cc2c1C(=O)c1c(ccc(O)c1O)C2=O` [No. 7, 1,2,7-trihydroxy-8-methoxy-6-methyl-9,10-anthraquinone], in data set [1], the IC50 at 24 h is > 500 µM and it took 44.2 µM to reach half-maximal inhibition (IC50 at 48 h). In data set [2], the IC50 at 24 h was > 500 µM and the IC50 at 48 h was > 500 µM.
With `COc1ccc2c(c1OC)C(=O)c1c(cc(C)c(O)c1OC)C2=O` [No. 4, 1,7,8-methoxyl-2-hydroxyl-3-methyl-anthraquinone], the IC50 in the data set with HepaRG cells (setting [7]) was 420 µM; in the data set with HepaRG cells (setting [8]) it was 192 µM; in the data set on HK-2 cells [4] (setting [9]), 332 µM; in the data set on HK-2 cells [4] (setting [10]) it was 37.5 µM.
Take `Cc1cc(O)c2c(c1)C(=O)c1cc(O)cc(O)c1C2=O` [No. 8, Emodin]: the IC50 at 24 h in data set [1] came out at 125 µM; in data set [2], 89 µM. Besides, the values for the IC50 at 48 h in data set [1] and in data set [2] were 31.9 µM and 122 µM, respectively. Besides, the “effect on viability of HepaRG cells (in words)” value in the data set on HepaRG cells is “decreased the viability of HepaRG cells”. Besides, in the data set on HK-2 cells [6], the IC50 amounted to 140 µM. Also, in data set [5], the “both hepatotoxicity and nephrotoxicity (in words)” value was “both hepatotoxicity and nephrotoxicity”.
Regarding `O=C1c2ccccc2C(=O)c2ccccc21` [No. 17, 9,10-Anthracenedione], the IC50 at 24 h in data set [1] was 93.4 µM; in data set [2] it was > 500 µM. Moreover, the IC50 at 48 h in data set [1] is 84.4 µM; in data set [2], 138 µM.
As to `CC(C)[C@]12O[C@H]1[C@@H]1O[C@]13[C@]1(O[C@H]1C[C@H]1C4=C(CC[C@@]13C)C(=O)OC4)[C@@H]2O` [Triptolide, reference compound], the viability at 25 μmol/L in data set [1] (HepaRG cells co-cultured with HK-2 cells in IdMOC plates) was 50.5 ± 5.68%. Besides, the viability at 10 μmol/L in data set [2] (HK-2 cells co-cultured with HepaRG cells in IdMOC plates) is 43.6 ± 2.26%.
Regarding `O=C(O)c1cc(O)c2c(c1)C(=O)c1cccc(O[C@@H]3O[C@H](CO)[C@@H](O)[C@H](O)[C@H]3O)c1C2=O` [No. 15, Rhein-8-O-β-D-glucoside], the IC50 with HepaRG cells (setting [7]) is > 500 µM; with HepaRG cells (setting [8]) it was 208 µM; with HK-2 cells [4] (setting [9]), > 500 µM; in the data set with HK-2 cells [4] (setting [10]) it was 108 µM.
In data set [1], `COc1c(O)cc2c(c1O)C(=O)c1c(cc(C)c(O)c1OC)C2=O` [No. 5, Aurantio-obtusin] showed an IC50 at 24 h of 333 µM and an IC50 at 48 h of 75.5 µM. For the same compound, the “effect on viability of HepaRG cells (in words)” value in the data set on HepaRG cells is “decreased the viability of HepaRG cells”. Besides, in data set [2], the IC50 at 24 h is > 500 µM and the IC50 at 48 h amounted to 117 µM.
In data set [1], `COc1c(O)c(C)cc2c1C(=O)c1c(O)cccc1C2=O` [No. 3, Obtusifoline] had an IC50 at 24 h of 117 µM and an IC50 at 48 h of 35 µM. Further, in data set [2], half-maximal inhibition (IC50 at 24 h) was put at 310 µM and the IC50 at 48 h stood at 389 µM.
In the case of `Cc1cc(O)c2c(c1)C(=O)c1cccc(O)c1C2=O` [No. 9, Chrysophanol], in data set [1], the IC50 at 24 h was > 500 µM and the 50% inhibitory concentration (IC50) at 48 h is 170 µM. For the same compound, in data set [2], the IC50 at 24 h was > 500 µM and the IC50 at 48 h amounted to 93.9 µM.
As for `COc1c(O)c(C)cc2c1C(=O)c1c(cc(O)c(O)c1O)C2=O` [No. 6, 1,2,3,7-tetrahydroxy-8-methoxy-6-methyl-anthraquinone], in data set [1], the IC50 at 24 h was > 500 µM and the IC50 at 48 h was found to be 209 µM. Moreover, in data set [2], the IC50 at 24 h is > 500 µM and the IC50 at 48 h was 283 µM.
Turning to `COc1cc2c(c(O)c1OC)C(=O)c1c(cc(C)c(O[C@@H]3O[C@H](CO)[C@@H](O)[C@H](O)[C@H]3O)c1OC)C2=O` [No. 18, Gluco-obtusin], the IC50 in the data set on HepaRG cells (setting [7]) was 178 µM; in the data set with HepaRG cells (setting [8]), 125 µM; in the data set on HK-2 cells [4] (setting [9]) it was 255 µM; with HK-2 cells [4] (setting [10]), > 500 µM.
For `COc1cc(O)c2c(c1)C(=O)c1cc(C)cc(O)c1C2=O` [No. 12, Physcion], the IC50 at 24 h in data set [1] and in data set [2] was > 500 µM each time. The IC50 at 48 h in data set [1] was 73.6 µM; in data set [2], 196 µM.
On to `Cc1cc2c(c(O)c1O)C(=O)c1c(O)cc(O)cc1C2=O` [No. 13, Alaternin (quinone)], for which the 50% inhibitory concentration (IC50) with HepaRG cells (setting [7]), in the data set with HepaRG cells (setting [8]), in the data set on HK-2 cells [4] (setting [9]) and with HK-2 cells [4] (setting [10]) was > 500 µM each time.
With 9-Dehydroxyeurotinone (EDG) [No. 21], the IC50 in the data set on HepaRG cells (setting [7]) was determined as 448 µM; with HepaRG cells (setting [8]), 331 µM; with HK-2 cells [4] (setting [9]) it was 380 µM; with HK-2 cells [4] (setting [10]), 111 µM.
Regarding `COc1c(O[C@@H]2O[C@H](CO)[C@@H](O)[C@H](O)[C@H]2O)cc2c(c1O)C(=O)c1c(cc(C)c(O)c1OC)C2=O` [No. 20, Glucoaurantio-obtusin], the IC50 with HepaRG cells (setting [7]) is 154 µM; with HK-2 cells [4] (setting [9]) it was > 500 µM.
As to `CC(=O)OC[C@H]1O[C@@H](Oc2cc(O)cc3cc4oc(C)cc(=O)c4c(O)c23)[C@H](O)[C@@H](O)[C@@H]1O` [No. 24, Nor-rubrofusarin-6-O-β-D-(6’-O-acetyl)glucopyranoside], the IC50 in the data set on HepaRG cells (setting [7]) is > 500 µM; in the data set on HepaRG cells (setting [8]), 226 µM; with HK-2 cells [4] (setting [9]), > 500 µM; in the data set on HK-2 cells [4] (setting [10]), > 500 µM.
In the case of `COc1cc2c(c(O)c1OC)C(=O)c1c(cc(C)c(O)c1OC)C2=O` [No. 2, Obtusin], the IC50 is 298 µM in the data set on HepaRG cells (setting [7]), 81.2 µM in the data set on HepaRG cells (setting [8]), 50.5 µM with HK-2 cells [4] (setting [9]) and 57.8 µM in the data set on HK-2 cells [4] (setting [10]). The “both hepatotoxicity and nephrotoxicity (in words)” value in data set [5] is “both hepatotoxicity and nephrotoxicity”.
In the case of `CC(=O)c1c(C)cc2cc(O)cc(O[C@@H]3O[C@H](CO)[C@@H](O)[C@H](O)[C@H]3O)c2c1O` [No. 25, 6-Hydroxymusizin-8-O-β-D-glucopyranoside], the concentration for half-maximal inhibition (IC50) in the data set on HepaRG cells (setting [7]) was > 500 µM; in the data set with HepaRG cells (setting [8]), 317 µM; in the data set with HK-2 cells [4] (setting [9]), > 500 µM; in the data set with HK-2 cells [4] (setting [10]), > 500 µM.
With `COc1cc2c(c(OC)c1OC)C(=O)c1c(cc(C)c(O)c1OC)C2=O` [No. 1, Chryso-obtusin], in data set [1], the IC50 at 24 h is 71.9 µM and half-maximal inhibition (IC50 at 48 h) was put at 388 µM. In data set [2], it took 53 µM to reach half-maximal inhibition (IC50 at 24 h) and inhibition was half-maximal at 33.6 µM (IC50 at 48 h).
On to `COc1c(O[C@@H]2O[C@H](CO)[C@@H](O)[C@H](O)[C@H]2O)c(C)cc2c1C(=O)c1c(O)cccc1C2=O` [No. 16, Obtusifoline-2-O-β-D-glucoside], for which the IC50 in the data set with HepaRG cells (setting [7]) worked out at 108 µM; in the data set with HepaRG cells (setting [8]), 98.5 µM; in the data set on HK-2 cells [4] (setting [9]), 270 µM; in the data set with HK-2 cells [4] (setting [10]) it was 251 µM.
